Measurements: ChEMBL document CHEMBL3286129, “Optimization of peptidomimetic boronates bearing a P3 bicyclic scaffold as proteasome inhibitors” (Eur J Med Chem, 2014)
Active and inactive are the calls of the source. The rule behind the calls is not given here.

Legend:
[1] = molecular target: T1, Proteasome Macropain subunit MB1 (Homo sapiens, UniProt P28074); test: Inhibition of chymotrypsin-like activity of 20S proteasome in human erythrocytes using Suc-Leu-Leu-Val-Tyr-AMC as substrate by fluorescence assay
T1 sequence (P28074 whole entry): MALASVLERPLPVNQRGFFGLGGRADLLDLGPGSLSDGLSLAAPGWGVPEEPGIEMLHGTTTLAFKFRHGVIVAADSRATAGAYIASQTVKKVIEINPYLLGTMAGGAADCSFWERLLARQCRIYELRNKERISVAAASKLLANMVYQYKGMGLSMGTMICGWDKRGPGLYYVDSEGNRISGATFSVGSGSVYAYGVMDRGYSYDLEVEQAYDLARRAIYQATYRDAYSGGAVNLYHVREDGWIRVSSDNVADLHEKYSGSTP

[2] = Cytotoxicity against human prostate cancer cells assessed as cell growth at 10 uM relative to control; format: functional; details: Cancer cell lines, read-out: Activity
How it was run: (§1)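 Single-concentration screen against a panel of human cancer cell lines. Each value is the mean percent growth across the cell lines of that tumour subpanel.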

[3] = molecular target: T2, Proteasome Macropain subunit MB1 (Homo sapiens) (UniProt P28074); test: Inhibition of chymotrypsin-like activity of 20S proteasome in human erythrocytes using Suc-Leu-Leu-Val-Tyr-AMC as substrate at 20 uM by fluorescence assay relative to control
T2 sequence (whole entry): T1 sequence (P28074 whole entry)
How it was run: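 Single inhibitor concentration, equivalent DMSO as negative control. AMC fluorescence read at ex 380/em 460 nm; percent inhibition of ChT-L activity.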

Proteasome component C5 = molecular target: T3, Proteasome component C5 (Homo sapiens, UniProt P20618); test: Inhibition of PGPH-like activity of 20S proteasome in human erythrocytes using Z-Leu-Leu-Glu-AMC as substrate by fluorescence assay
T3 sequence (P20618 whole entry): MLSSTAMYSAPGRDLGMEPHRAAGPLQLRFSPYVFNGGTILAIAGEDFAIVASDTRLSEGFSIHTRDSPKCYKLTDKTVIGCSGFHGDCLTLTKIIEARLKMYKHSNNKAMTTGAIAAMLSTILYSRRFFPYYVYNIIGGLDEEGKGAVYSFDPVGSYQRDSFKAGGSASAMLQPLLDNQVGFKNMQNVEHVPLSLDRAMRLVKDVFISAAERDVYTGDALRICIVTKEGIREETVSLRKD
How it was run: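 Human 20S proteasome 0.004 mg/mL, 30 °C, 50 mM Tris pH 7.5 with 25 mM KCl, 10 mM NaCl, 1 mM MgCl2, 0.03% SDS, 5% DMSO. Ki from 4-parameter IC50 fit of progress curves, corrected to zero substrate via Km. Mean of three.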

[4] = Cytotoxicity against human melanoma cells assessed as cell growth at 10 uM relative to control; format: functional; details: read-out: Activity; how it was run: as §1
[5] = Cytotoxicity against human colon cancer cells assessed as cell growth at 10 uM relative to control; format: functional; details: Cancer cell lines, read-out: Activity; how it was run: as §1
[6] = Cytotoxicity against human breast cancer cells assessed as cell growth at 10 uM relative to control; format: functional; details: Cancer cell lines, read-out: Activity; how it was run: as §1
[7] = Cytotoxicity against human leukemia cells assessed as cell growth at 10 uM relative to control; format: functional; details: read-out: Activity; how it was run: as §1
[8] = Cytotoxicity against human CNSC cells assessed as cell growth at 10 uM relative to control; format: functional; details: read-out: Activity; how it was run: as §1
[9] = Cytotoxicity against human ovarian cancer cells assessed as cell growth at 10 uM relative to control; format: functional; details: Cancer cell lines, read-out: Activity; how it was run: as §1
Chymotrypsinogen A = Chymotrypsinogen A (Bos taurus, UniProt P00766); test: Inhibition of bovine pancreatic alpha-chymotrypsin using Suc-Leu-Leu-Val-Tyr-AMC as substrate by fluorescence assay
How it was run: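 Enzyme incubated at 20 °C in 50 mM Tris pH 8.0, 100 mM NaCl, 5 mM EDTA, 7.5% DMSO with varied inhibitor concentrations. Substrate hydrolysis followed for 10 min. Ki from progress curves; mean of three determinations.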

[10] = Cytotoxicity against human renal cancer cells assessed as cell growth at 10 uM relative to control; format: functional; details: Cancer cell lines, read-out: Activity; how it was run: as §1
[11] = Cytotoxicity against human NSCLC cells assessed as cell growth at 10 uM relative to control; format: functional; details: read-out: Activity; how it was run: as §1
[12] = molecular target: Proteasome Macropain subunit (Homo sapiens) (UniProt P49721); test: Inhibition of trypsin-like activity of 20S proteasome in human erythrocytes using Boc-Leu-Arg-Arg-AMC as substrate by fluorescence assay; format: cell-based
Chain of Proteasome Macropain subunit (Homo sapiens) (P49721 whole entry): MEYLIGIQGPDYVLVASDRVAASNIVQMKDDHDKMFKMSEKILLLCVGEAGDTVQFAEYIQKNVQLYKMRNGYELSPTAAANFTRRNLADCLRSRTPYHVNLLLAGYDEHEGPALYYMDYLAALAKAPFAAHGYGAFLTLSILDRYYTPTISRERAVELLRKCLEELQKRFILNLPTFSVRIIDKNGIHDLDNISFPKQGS
How it was run: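 Human 20S proteasome 0.0025 mg/mL at 30 °C in 50 mM Tris pH 7.4, 50 mM NaCl, 0.5 mM EDTA, 0.03% SDS, 7.5% DMSO. Varied inhibitor concentrations; AMC release monitored continuously for 10 min, ex 380/em 460 nm. Ki derived from progress-curve IC50 fit.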

KM12 = test: Growth inhibition of human KM12 cells; format: functional
MDA-MB-231 = test: Growth inhibition of human MDA-MB-231 cells; format: functional
NCI-H226 = test: Growth inhibition of human NCI-H226 cells; format: functional
HOP-62 = test: Growth inhibition of human HOP62 cells; format: functional
NCI-H522 = test: Growth inhibition of human NCI-H522 cells; format: functional
[13] = Growth inhibition of human OVCAR5 cells; format: functional; details: OVCAR-5
SR = test: Growth inhibition of human SR cells; format: functional
[14] = Growth inhibition of human BT549 cells; format: functional; details: BT-549
[15] = Growth inhibition of human UACC62 cells; format: functional; details: UACC-62
[16] = Growth inhibition of human Hs 578T cells; format: functional
[17] = Growth inhibition of human MOLT4 cells; format: functional; details: MOLT-4
NCI-H460 = test: Growth inhibition of human NCI-H460 cells; format: functional
HL-60(TB) = test: Growth inhibition of human HL-60(TB) cells; format: functional
SNB-19 = test: Growth inhibition of human SNB19 cells; format: functional
[18] = Growth inhibition of human NCI-ADR-RES cells; format: functional
[19] = Growth inhibition of human SF539 cells; format: functional; details: SF-539
A498 = test: Growth inhibition of human A498 cells; format: functional
MDA-MB-468 = test: Growth inhibition of human MDA-MB-468 cells; format: functional
[20] = Growth inhibition of human HCC2998 cells; format: functional; details: HCC 2998
MDA-MB-435 = test: Growth inhibition of human MDA-MB-435 cells; format: functional
SF-268 = test: Growth inhibition of human SF268 cells; format: functional
[21] = Growth inhibition of human UO31 cells; format: functional; details: UO-31
CAKI-1 = test: Growth inhibition of human CAKI-1 cells; format: functional
[22] = Growth inhibition of human UACC257 cells; format: functional; details: UACC-257
[23] = Growth inhibition of human OVCAR4 cells; format: functional; details: OVCAR-4
TK-10 = test: Growth inhibition of human TK10 cells; format: functional
PC-3 = test: Growth inhibition of human PC3 cells; format: functional
Malme-3M = test: Growth inhibition of human MALME-3M cells; format: functional
CCRF-CEM = test: Growth inhibition of human CCRF-CEM cells; format: functional
[24] = Growth inhibition of human HCT15 cells; format: functional; details: HCT-15
SK-OV-3 = test: Growth inhibition of human SKOV3 cells; format: functional
U-251 = test: Growth inhibition of human U251 cells; format: functional
HCT-116 = test: Growth inhibition of human HCT116 cells; format: functional
T47D = test: Growth inhibition of human T47D cells; format: functional
[25] = Growth inhibition of human EKVX cells; format: functional
SNB-75 = test: Growth inhibition of human SNB75 cells; format: functional
SK-MEL-5 = test: Growth inhibition of human SK-MEL-5 cells; format: functional
[26] = Growth inhibition of human HOP92 cells; format: functional; details: HOP-92
DU-145 = test: Growth inhibition of human DU145 cells; format: functional
SK-MEL-28 = test: Growth inhibition of human SK-MEL-28 cells; format: functional
[27] = Growth inhibition of human OVCAR8 cells; format: functional; details: OVCAR-8
HT-29 = test: Growth inhibition of human HT-29 cells; format: functional
NCI-H322M = test: Growth inhibition of human NCI-H322M cells; format: functional
[28] = Growth inhibition of human OVCAR3 cells; format: functional; details: OVCAR-3
MCF7 = test: Growth inhibition of human MCF7 cells; format: functional
[29] = Growth inhibition of human RXF393 cells; format: functional; details: RXF 393
NCI-H23 = test: Growth inhibition of human NCI-H23 cells; format: functional
M14 = test: Growth inhibition of human M14 cells; format: functional
COLO 205 = test: Growth inhibition of human COLO205 cells; format: functional
786-0 = test: Growth inhibition of human 786-0 cells; format: functional
RPMI-8226 = test: Growth inhibition of human RPMI8226 cells; format: functional
SK-MEL-2 = test: Growth inhibition of human SK-MEL-2 cells; format: functional
A549 = test: Growth inhibition of human A549/ATCC cells; format: functional
IGROV-1 = test: Growth inhibition of human IGROV1 cells; format: functional
[30] = Growth inhibition of human SF295 cells; format: functional; details: SF-295
SW-620 = test: Growth inhibition of human SW620 cells; format: functional
[31] = Growth inhibition of human LOXIMVI cells; format: functional; details: LOX IMVI
SN12C = test: Growth inhibition of human SN12C cells; format: functional
ACHN = test: Growth inhibition of human ACHN cells; format: functional
K562 = test: Growth inhibition of human K562 cells; format: functional

COc1cc2ccn(CC(=O)N[C@@H](CC(C)C)B(O)O)c(=O)c2cc1OC
Ki [1]: Not Active
growth at 10 µM [2]: 100%
inhibition [3]: > 40%
Ki (Proteasome component C5): Not Active
growth at 10 µM [4]: 104%
growth at 10 µM [5]: 104%
growth at 10 µM [6]: 99%
growth at 10 µM [7]: 98.8%
growth at 10 µM [8]: 99.6%
growth at 10 µM [9]: 103%
Ki (Chymotrypsinogen A): Not Active
growth at 10 µM [10]: 98.5%
growth at 10 µM [11]: 102%
inhibition [12]: inactive

CC(C)C[C@H](NC(=O)Cn1ccc2ccccc2c1=O)B(O)O
Ki ([1]; read-out: Ki): 490 nM
growth at 10 µM [2]: 80.2%
inhibition [3]: > 40%
growth at 10 µM [4]: 43.5%
growth at 10 µM [5]: 57.9%
growth at 10 µM [6]: 51.3%
growth at 10 µM [7]: 23.1%
growth at 10 µM [8]: 71%
growth at 10 µM [9]: 86.7%
Ki (Chymotrypsinogen A; read-out: Ki): 9110 nM
growth at 10 µM [10]: 39.8%
growth at 10 µM [11]: 75.6%
inhibition [12]: inactive

CC(C)C[C@H](NC(=O)[C@H](Cc1ccccc1)NC(=O)c1cnccn1)B(O)O [BORTEZOMIB]
GI50 (KM12): 1.7 nM
GI50 (MDA-MB-231): 1.26 nM
GI50 (NCI-H226): 0.46 nM
GI50 (HOP-62): 4.47 nM
GI50 (NCI-H522): 1.44 nM
GI50 [13]: 1.55 nM
GI50 (SR): 0.85 nM
GI50 [14]: 0.55 nM
GI50 [15]: 0.91 nM
GI50 [16]: 1.02 nM
GI50 [17]: 0.51 nM
GI50 (NCI-H460): 4.47 nM
GI50 (HL-60(TB)): 1.9 nM
GI50 (SNB-19): 2.04 nM
GI50 [18]: 12.3 nM
GI50 [19]: 0.59 nM
GI50 (A498): 0.48 nM
GI50 (MDA-MB-468): 1.48 nM
GI50 [20]: 0.6 nM
GI50 (MDA-MB-435): 0.44 nM
GI50 (SF-268): 1.17 nM
GI50 [21]: 1.05 nM
GI50 (CAKI-1): 0.66 nM
GI50 [22]: 0.59 nM
GI50 [23]: 1.95 nM
GI50 (TK-10): 1 nM
GI50 (PC-3): 2.63 nM
GI50 (Malme-3M): 0.45 nM
GI50 (CCRF-CEM): 0.35 nM
GI50 [24]: 1.51 nM
GI50 (SK-OV-3): 13.8 nM
GI50 (U-251): 1.55 nM
GI50 (HCT-116): 0.6 nM
GI50 (T47D): 0.6 nM
GI50 [25]: 3.02 nM
GI50 (SNB-75): 2.04 nM
GI50 (SK-MEL-5): 0.68 nM
GI50 [26]: 1 nM
GI50 (DU-145): 1.7 nM
GI50 (SK-MEL-28): 0.46 nM
GI50 [27]: 2.63 nM
GI50 (HT-29): 0.95 nM
Ki (Chymotrypsinogen A; read-out: Ki): 2400 nM
GI50 (NCI-H322M): 17.8 nM
GI50 [28]: 0.54 nM
GI50 (MCF7): 0.55 nM
GI50 [29]: 0.71 nM
GI50 (NCI-H23): 1 nM
GI50 (M14): 0.93 nM
GI50 (COLO 205): 1.23 nM
GI50 (786-0): 1.44 nM
GI50 (RPMI-8226): 0.23 nM
GI50 (SK-MEL-2): 1.07 nM
GI50 (A549): 3.09 nM
GI50 (IGROV-1): 2.24 nM
GI50 [30]: 1.7 nM
GI50 (SW-620): 0.55 nM
GI50 [31]: 0.78 nM
GI50 (SN12C): 1.1 nM
GI50 (ACHN): 0.79 nM
GI50 (K562): 1.17 nM
